As usually defined, the pIC50 is the IC50 on a negative log10 scale, so that one unit is a factor of ten.

The source of these data is ChEMBL document CHEMBL5244265 (Bioorg Med Chem, 2020).

pIC50: −log10 of the molar value.

The subject of one experiment is Parengyodontium album. The experiment can be described thus: Inhibition of Tritirachium album limber Proteinase K using H-D-CHA -Ala-Arg-AMC.2AcOH as substrate by fluorescence based analysis relative to proteinase K inhibitor. Put shortly:
(§1)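 Each enzyme was read as a time course of rising fluorescence from cleavage of its AMC-labelled peptide substrate. The initial linear slope (signal/min) was analysed. Non-human sources: chymotrypsin from bovine pancreas, proteinase A from B. licheniformis, proteinase K from T. album limber.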

The target in experiment [1] is T1, Kallikrein-7 (Homo sapiens, UniProt P49862). Nature of the experiment: Inhibition of human recombinant kallikrein 7 (23 to 252 residues) using MCA-RPKPVE-Nval-WRK(Dnp)-NH2 as substrate by fluorescence based analysis. Put shortly: (§2)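 Fluorogenic assay with HNE (MeOSucAAPV-AMC substrate) or human KLK7 ([…] substrate). Test compounds ran as a 10-dose, 3-fold dilution series from 1 μM in duplicate, with controls tested in the same run. Activity was taken from the initial linear slope of the fluorescence increase over time. Results are mean of n = 2, expressed relative to 0.5% DMSO vehicle.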
Target sequence in this assay (P49862 whole entry, the tested form may be a part): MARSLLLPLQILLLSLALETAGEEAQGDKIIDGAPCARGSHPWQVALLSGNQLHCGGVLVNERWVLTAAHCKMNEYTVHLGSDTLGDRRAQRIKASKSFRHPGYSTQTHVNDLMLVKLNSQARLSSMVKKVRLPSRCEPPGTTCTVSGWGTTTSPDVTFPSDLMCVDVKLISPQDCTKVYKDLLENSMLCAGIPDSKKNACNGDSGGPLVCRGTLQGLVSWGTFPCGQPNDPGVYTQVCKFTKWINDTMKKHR

The nature of experiment [2]: Inhibition of Tritirachium album limber Proteinase K using H-D-CHA -Ala-Arg-AMC.2AcOH as substrate by fluorescence based analysis. More on the design: species or system Parengyodontium album. In short, it runs like this: as §1
Experiment [3] addresses T2, Neutrophil elastase (Homo sapiens, UniProt P08246).
T2 sequence (P08246 whole entry): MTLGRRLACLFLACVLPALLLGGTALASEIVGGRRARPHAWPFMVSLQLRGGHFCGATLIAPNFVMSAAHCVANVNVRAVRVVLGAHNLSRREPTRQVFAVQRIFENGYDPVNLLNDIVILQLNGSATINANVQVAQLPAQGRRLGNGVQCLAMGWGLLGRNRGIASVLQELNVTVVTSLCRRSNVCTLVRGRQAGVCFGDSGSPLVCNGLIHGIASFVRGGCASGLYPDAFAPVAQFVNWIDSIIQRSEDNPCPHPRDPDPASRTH
The experiment can be described thus: Inhibition of elastase in human neutrophil using N-(OMe-succinyl)-Ala-Ala-Pro-Val-p-nitroanilide as substrate preincubated with enzyme for 15 mins followed by substrate addition and measured every 30s for 30 mins by absorbance based analysis. Put shortly: (§3)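 HNE stock at 100 μg/mL and substrate stock at 2 mM, both in 0.1 M Tris–0.5 M NaCl pH 7.5. Compound or DMSO was preincubated with enzyme in the same buffer for 15 min at room temperature, then substrate was added. A405 was read every 30 s for 30 min. Activity was taken from the initial slope as a percentage of the uninhibited reaction.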

Experiment [4] can be described thus: Inhibition of chymotrypsin in bovine pancreas using Suc-AAPF-AMC as substrate by fluorescence based analysis. It counts as tissue-based, Bos taurus. Put shortly: as §1
Experiment [5] addresses T2, Neutrophil elastase. The experiment can be described thus: Inhibition of elastase in human neutrophil using MeOSuc-AAPV-AMC as substrate by fluorescence based analysis. It counts as cell-based. Put shortly:
as §2

In experiment [6] the target is T3, Neutrophil elastase (Homo sapiens) (UniProt P08246).
T3 sequence (whole entry): T2 sequence (P08246 whole entry)
Nature of the experiment: Inhibition of elastase in human neutrophil using N-(OMe-succinyl)-Ala-Ala-Pro-Val-p-nitroanilide as substrate preincubated with enzyme for 15 mins followed by substrate addition and measured every 30s for 30 mins by absorbance based analysis relative to symplostatin 5. The following applies: time 45.0 min. Put shortly:
as §3

Experiment [7] is described as follows: Inhibition of porcine pancreatic elastase. More on the design: species or system Sus scrofa.
Experiment [8] is described as follows: Selectivity ratio of IC50 for chymotrypsin in bovine pancreas to IC50 for human neutrophil elastase.
The nature of experiment [9]: Inhibition of Bacillus licheniformis Proteinase A using Z-GPR-AMC as substrate by fluorescence based analysis. Put shortly: as §1
Experiment [10] deals with T3, Neutrophil elastase (Homo sapiens). Nature of the experiment: Inhibition of elastase in human neutrophil using N-(OMe-succinyl)-Ala-Ala-Pro-Val-p-nitroanilide as substrate preincubated with enzyme for 15 mins followed by substrate addition and measured every 30s for 30 mins by absorbance based analysis relative to sivelestat. The following applies: time 45.0 min. In short, it runs like this: as §3

Experiment [11] shares this target. Nature of the experiment: Inhibition of elastase in human neutrophil using MeOSuc-AAPV-AMC as substrate by fluorescence based analysis relative to sivelestat. It counts as cell-based. Put shortly:
as §2

The target of experiment [12] is T1, Kallikrein-7. Nature of the experiment: Inhibition of human recombinant kallikrein 7 (23 to 252 residues) using MCA-RPKPVE-Nval-WRK(Dnp)-NH2 as substrate by fluorescence based analysis relative to gabexate mesylate. In short, it runs like this:
as §2
Target sequence in this assay (P49862 30-253 limits assumed): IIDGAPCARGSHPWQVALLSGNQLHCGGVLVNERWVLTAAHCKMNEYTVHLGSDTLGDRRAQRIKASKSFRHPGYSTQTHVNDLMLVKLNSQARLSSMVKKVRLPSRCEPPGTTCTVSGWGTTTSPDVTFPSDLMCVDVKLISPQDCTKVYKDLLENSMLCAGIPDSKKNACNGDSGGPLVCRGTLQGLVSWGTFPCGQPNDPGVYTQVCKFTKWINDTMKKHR

A further experiment concerns Bacillus licheniformis. The experiment can be described thus: Inhibition of Bacillus licheniformis Proteinase A using Z-GPR-AMC as substrate by fluorescence based analysis relative to leupeptin. Put shortly:
as §1

For experiment [13], the target named is T3, Neutrophil elastase (Homo sapiens). The experiment can be described thus: Inhibition of elastase in human neutrophil using N-(OMe-succinyl)-Ala-Ala-Pro-Val-p-nitroanilide as substrate preincubated with enzyme for 15 mins followed by substrate addition and measured every 30s for 30 mins by absorbance based analysis relative to tutuilamide A. To be noted: time 45.0 min. Put shortly: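 Human neutrophil elastase, from a 100 μg/mL enzyme stock in 0.1 M Tris–0.5 M NaCl (pH 7.5), was preincubated with compound at varying doses or DMSO vehicle for 15 min at room temperature in the same buffer. The p-nitroanilide substrate was added from a 2 mM stock, and A405 was read every 30 s for 30 min. Activity was taken as the initial slope, expressed as % of the uninhibited reaction, and IC50 came from dose-response.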

Experiment [14] addresses T1, Kallikrein-7. Nature of the experiment: Inhibition of human recombinant kallikrein 7 (23 to 252 residues) using MCA-RPKPVE-Nval-WRK(Dnp)-NH2 as substrate by fluorescence based analysis relative to tutuilamide A. In short, it runs like this:
as §2
Target sequence in this assay (P49862 30-253 limits assumed): as above

Experiment [15] has as its target T1, Kallikrein-7. The experiment can be described thus: Inhibition of KLK7 (unknown origin). Put shortly: as §2
Target sequence in this assay (P49862 whole entry, the tested form may be a part): as the sequence (P49862 whole entry, the tested form may be a part) above

As for `C/C=C1\NC(=O)[C@@H](NC(=O)[C@@H](NC(=O)[C@H](C)NC(=O)C/C(C)=C/Cl)[C@@H](C)CC)[C@@H](C)OC(=O)[C@H](C(C)C)NC(=O)[C@H](Cc2ccc(O)cc2)N(C)C(=O)[C@H](Cc2ccccc2)N2C(=O)[C@H](CC[C@H]2O)NC1=O`, the fold change (FC) in the experiment with Parengyodontium album was determined as 15; in [6], 2.1; in [10], 2.9; in experiment [11], 5; at Kallikrein-7 [12], 5680; with Bacillus licheniformis it was 4000. Also, the negative logarithm of the IC50 (pIC50) on Kallikrein-7 [1] was 8.30; in experiment [2], 7.91; at Neutrophil elastase [3], 7.36; in experiment [4] it was 7.01; against Neutrophil elastase [5], 9.14; in experiment [7], 8.92. This compound gave a pIC50 in experiment [9] of 7.50. In addition, in experiment [8], the Ratio IC50 amounted to 100.

For the compound `C/C=C1\NC(=O)[C@@H](NC(=O)[C@H](CCC(N)=O)NC(=O)CCCCC)[C@@H](C)OC(=O)[C@H](C(C)C)NC(=O)[C@H](Cc2ccc(O)cc2)N(C)C(=O)[C@H](Cc2ccccc2)N2C(=O)[C@H](CC[C@H]2O)NC1=O` [LYNGBYASTATIN 7], the pIC50 at Kallikrein-7 [1] is 8.51. Further, the fold change (FC) in experiment [13] is 1.5; on Kallikrein-7 [14] it was 1.6.

As to `CC(=O)N[C@@H](CC(C)C)C(=O)N[C@@H](CC(C)C)C(=O)N[C@H](C=O)CCCNC(=N)N` [LEUPEPTIN], in experiment [9], the pIC50 was 3.89.

For the compound `CCOC(=O)c1ccc(OC(=O)CCCCCNC(=N)N)cc1`, on Kallikrein-7 [1], the negative logarithm of the IC50 (pIC50) was 4.55.

Compound `CC[C@H](C)[C@@H]1NC(=O)[C@H](Cc2ccc(OCc3ccn(C)n3)cc2)N(C)C(=O)[C@H]([C@@H](C)CC)N2C(=O)[C@H](CC[C@H]2O)NC(=O)[C@H](CC(C)C)NC(=O)[C@@H](NC(=O)[C@H](CCC(N)=O)NC(=O)C(C)C)[C@@H](C)OC1=O` showed a pIC50 against Kallikrein-7 [15] of 9.70.

`CC[C@@H](C)[C@H]1C(=O)N(C)[C@@H](Cc2ccc(O)cc2)C(=O)N[C@H]([C@H](C)CC)C(=O)O[C@H](C)[C@H](NC(=O)[C@H](CCC(N)=O)NC(=O)C(C)C)C(=O)N[C@@H](CC(C)C)C(=O)N[C@H]2CC[C@@H](O)N1C2=O`: the pIC50 against Kallikrein-7 [15] is 9.00.
